# MT1-MMP act inh: MT1-MMP (human) activation inhibition; P50281; HT1080 RFP-PRO-GFP cells, GFP/RFP ratio fluorescence, overnight; percent of plate control window, DMSO zero; GFP/RFP ratio change, % at 20 µM; hit rate 0.061% among 360,000; AID 651647;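 active = GFP/RFP ratio change of at least 30% with cell ATP level not reduced by more than half and red fluorescence within 50% of control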
#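 Assay system: HT1080 RFP-PRO-GFP cells | Dosing: 20 µM single dose, 1% DMSO | Incubation: Cells overnight before dosing, compound overnight, 37 °C, 5% CO2 | Evaluation: GFP/RFP fluorescence ratio | Control set: DMSO-only wells and HT1080 RFP-L50D-GFP cell wells as references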
# SKN-1 inh: blocks SKN-1 activity in C. elegans. C. elegans VP596 Pgst-4::GFP/RFP ratio, acrylamide-induced, 24 h. hit rate 0.49% among 360,000. inhibition, % at 21.8 µM;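 active = interference check ratio from 0.5 to 1.5 plus GFP to RFP signal ratio inhibition reaching or exceeding a fixed threshold, cut at about 30% in these data, passing the limit was not always enough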
# NR3A LBD binder: modulates the human NR3A ligand-binding domain. hit rate 2.5% among 340,000. NR3A LBD differential scanning fluorimetry, Tm shift; 0% = protein alone, 100% = glycine-bound protein. Tm shift relative to glycine control, % at 25 µM. AID 1259313;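 active = melting temperature shift of at least 10% of the positive control shift, at one fixed dose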
# ADAM17 inh: ADAM17 inhibition, QFRET primary screen. hit rate 0.83% among 370,000. recombinant ADAM17, EDANS/DABCYL FRET peptide cleavage. AID 720648. inhibition, % at 6.95 µM. P78536;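 active = inhibition above the mean of compounds lying between control limits plus 3 SD, set per campaign, cut at about 8.5% in these data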;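 note: 0% = DMSO-only wells as the low control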
# MPTP block: permeability transition pore inhibition | hit rate 1.4% among 360,000 | isolated mouse mitochondria, Ca2+ swelling absorbance, 30 min | inhibition, % at 10 µM;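 active = inhibition of 50% or more, scaled per plate between neutral and stimulator controls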;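 note: 0% = DMSO wells given calcium and 100% = 1 mM EGTA wells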
# ADAM10 inh: inhibitors of human ADAM10 | O14672 | recombinant ADAM10, EDANS/DABCYL FRET peptide cleavage, 3 h | inhibition, % at 7 µM | hit rate 0.62% among 370,000;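 active = inhibition above a per-campaign cutoff equal to the mean of compounds falling between control-based bounds plus 3 SD, cut at about 20% in these data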;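 note: 0% = DMSO wells while the 100% control is not disclosed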
# Target sequence (O14672 214-748 limits assumed): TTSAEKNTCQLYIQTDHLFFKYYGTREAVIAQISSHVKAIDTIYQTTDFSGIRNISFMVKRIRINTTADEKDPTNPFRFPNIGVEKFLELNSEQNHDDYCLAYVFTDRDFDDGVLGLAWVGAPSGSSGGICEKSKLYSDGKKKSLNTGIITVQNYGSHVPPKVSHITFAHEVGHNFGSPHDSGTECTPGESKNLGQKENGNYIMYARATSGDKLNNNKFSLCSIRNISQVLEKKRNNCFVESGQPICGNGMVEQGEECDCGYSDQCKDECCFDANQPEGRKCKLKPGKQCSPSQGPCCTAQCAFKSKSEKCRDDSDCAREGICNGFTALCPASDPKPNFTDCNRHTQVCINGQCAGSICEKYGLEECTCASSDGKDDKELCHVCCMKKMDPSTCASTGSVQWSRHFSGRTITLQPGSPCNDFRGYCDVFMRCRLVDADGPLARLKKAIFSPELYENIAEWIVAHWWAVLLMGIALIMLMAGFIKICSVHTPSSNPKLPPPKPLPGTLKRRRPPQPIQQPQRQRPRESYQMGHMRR
# ADAM10 confirm: human ADAM10 inhibition, confirmation. inhibition, % at 6.95 µM. shares compounds with ADAM10 inh. ADAM10 QFRET peptide cleavage, EDANS fluorescence. hit rate 1% among 2,100. AID 743208;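 active = inhibition above about 20% chosen separately for each screening run, limit read from the data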;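 note: 0% = DMSO wells and 100% = marimastat wells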
# ADAM17 counter: ADAM17 inhibition, counter-screen for ADAM10 exosite hits. shares compounds with ADAM10 inh. ADAM17 QFRET peptide cleavage, EDANS fluorescence. inhibition, % at 6.95 µM. hit rate 0.5% among 2,100. AID 743214;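 active = mean triplicate inhibition above the solvent-only control wells' mean plus 3 SD, cut at about 12% in these data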;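 note: 0% = DMSO wells and 100% = marimastat wells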
# ADAM10 ctr: ADAM10 inhibition, counter-screen for ADAM17 exosite hits | shares compounds with ADAM17 inh | recombinant ADAM10, EDANS/DABCYL FRET peptide cleavage, 3 h | inhibition, % at 6.95 µM | hit rate 47% among 2,900 | AID 743256;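 active = mean inhibition over the triplicate runs exceeds the activity threshold set in the earlier primary screen, cut at about 20% in these data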;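 note: 0% = DMSO wells and 100% = marimastat wells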
# ADAM17 confirm: human ADAM17 inhibition, confirmation | hit rate 65% among 2,900 | inhibition, % at 6.95 µM | recombinant ADAM17, EDANS/DABCYL QFRET peptide cleavage | shares compounds with ADAM17 inh;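 active = mean inhibition across replicates above the hit cutoff set in the primary screen, cut at about 8.5% in these data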;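 note: 0% = DMSO wells and 100% = marimastat wells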
# An asterisk follows results filed as active; i = inactive; / = no result given. Rows were chosen to be rich in hits. Some 4.7% of all compounds tested hit in one or more screens of this group.
SMILES,MT1-MMP act inh,SKN-1 inh,NR3A LBD binder,ADAM17 inh,MPTP block,ADAM10 inh,ADAM10 confirm,ADAM17 counter,ADAM10 ctr,ADAM17 confirm
O=C(NCc1cccs1)c1cc(-c2ccccc2)nn1CC1CC(c2cccc([N+](=O)[O-])c2)=NO1 (configuration not stated),-1.6,6.9,-13.7,11.4*,0.5,15.7,/,/,27.5*,13.2*
Cc1cccc(C)c1OCC(O)Cn1c2ccccc2c2ccccc21 (configuration not stated),-11.4,10.0,8.7,12.2*,14.0,20.4*,17.1,5.0,20.6*,12.7*
COc1ccc(S(=O)(=O)N2CCCCC2)cc1NC(=O)Cc1c[nH]c2ccccc12,-2.7,-3.0,-7.2,1.5,0.2,8.7,/,/,/,/
Cc1cccc(Nc2nc(N)c([N+](=O)[O-])c(NCc3ccco3)n2)c1,-8.1,13.6,-10.0,16.3*,21.5,31.0*,2.2,1.4,20.0*,10.3*
Cc1ccccc1CN1CCCC(C(=O)Nc2ccc(-c3ccn[nH]3)cc2)C1 (configuration not stated),2.4,10.3,-0.8,7.4,0.4,-0.8,/,/,/,/
Cc1ccccc1NC(C)C(=O)N/N=C/c1ccccc1OCc1cccc(Br)c1 (configuration not stated),-5.8,10.7,1.3,9.7*,-0.4,23.8*,16.6,5.8,16.4,13.9*
NC(=O)C1CCN(c2nnnn2-c2ccccc2)CC1,2.0,-2.8,1.1,-3.9,-1.0,11.3,/,/,/,/
O=C(c1ccc(SCc2ccco2)c([N+](=O)[O-])c1)N1CCOCC1,6.0,-1.2,-0.9,-1.2,-0.5,-9.3,/,/,/,/
COc1cc(OC)cc(C(=O)NNC(=O)CNC(=O)c2cccs2)c1,-2.0,4.2,1.4,9.2*,0.5,6.1,/,/,2.8,4.2
O=S(=O)(NC1c2cccc3cccc(c23)C1Sc1ncccn1)c1ccc(Cl)cc1 (configuration not stated),-6.4,11.2,-3.4,9.7*,2.4,24.6*,7.3,3.6,27.5*,13.8*
CSc1cccc(NC(=S)NC(=O)CCc2ccccc2)c1,5.0,8.9,-10.6,6.4,0.9,10.0,/,/,/,/
O=c1cc(Nc2ccc3c(c2)OCCO3)[nH]c(=O)n1Cc1ccc(F)cc1,/,20.3,-6.8,-5.8,6.6,-4.3,/,/,/,/
CCc1cc2cccc(C)c2nc1SCC(=O)N1CCN(C(=O)c2ccco2)CC1,1.2,-16.4,-7.8,-0.9,-0.1,11.7,/,/,/,/
Clc1ncccc1-c1nnn(-c2ccccc2)n1,2.9,25.9,-0.8,0.0,-0.2,0.1,/,/,/,/
CCOC(=O)c1cnc(N2CCOCC2)[nH]c1=O,13.5,17.3,-0.6,-3.1,0.8,-4.7,/,/,/,/
CCOC(=O)[C@]12CCCCC/C=C\1N(CCc1ccc(Cl)cc1)C(=O)[C@H]2CC(=O)NCc1ccccc1,/,/,/,10.8*,/,13.8,/,/,25.4*,11.8*
C#CCN(C[C@@H]1[C@@H](OC(=O)NCc2ccccc2F)[C@@H](OC(=O)NCc2ccccc2F)Cn2c(=O)n(CCCCCC)c(=O)n21)S(=O)(=O)c1ccc(C)cc1,4.0,6.2,/,2.6,-0.7,0.3,/,/,/,/
Cc1c(C(c2cc3c(cc2Br)OCO3)c2c(C)n(C)n(-c3ccccc3)c2=O)c(=O)n(-c2ccccc2)n1C,0.5,22.1,-2.5,-2.5,2.3,-2.0,/,/,/,/
COC(=O)c1ccc(NC(=O)C2CCCN2C(=O)Nc2cccc(C(C)=O)c2)cc1 (configuration not stated),0.3,7.3,-3.0,2.5,-2.7,3.0,/,/,/,/
Cc1ccc(CNc2ccc(N3CCOCC3)c(Cl)c2)cc1,3.1,9.2,0.7,2.3,0.9,8.0,/,/,/,/
O=C1CCc2cc(S(=O)(=O)NC(C(=O)NCc3cccnc3)c3ccccc3)ccc2N1 (configuration not stated),-3.3,5.9,-1.2,-2.8,-1.2,-1.4,/,/,/,/
c1ccc2c(N3CCCCC3)nc(N3CCCCC3)nc2c1,6.1,12.7,-5.6,-10.6,3.6,-16.4,/,/,/,/
Cc1cc(C(=O)COC(=O)c2ccc3c(c2)OCO3)c(C)n1CC1CCCO1 (configuration not stated),-2.7,8.3,-0.5,-2.0,0.8,-0.2,/,/,/,/
Cc1ccc(-n2c(Cc3cccs3)nnc2SCC(=O)Nc2ccc(OCc3ccccc3)cc2)cc1,/,/,/,11.8*,/,21.3*,10.5,3.5,22.3*,14.8*
O=C(CN1c2ccccc2Sc2ccccc21)NNC(=O)Nc1cccc(Cl)c1,2.6,10.1,18.4*,8.8*,38.4,-2.1,/,/,9.7,8.9*
SMILES,MT1-MMP act inh,SKN-1 inh,NR3A LBD binder,ADAM17 inh,MPTP block,ADAM10 inh,ADAM10 confirm,ADAM17 counter,ADAM10 ctr,ADAM17 confirm
COc1cccc(NC(=O)COC(=O)c2ccccc2F)c1,0.3,5.0,-5.0,-2.2,1.2,-0.8,/,/,/,/
OCCN(Cc1ccccc1)CC(O)COc1ccc(-c2ccccc2)cc1 (configuration not stated),-1.6,12.1,-11.7,13.4*,-2.7,29.9*,3.6,1.3,30.8*,15.6*
Cc1cnc(NC(=O)CSc2nnc(COc3ccccc3)o2)s1,0.8,-1.6,1.1,0.1,0.3,-2.1,/,/,/,/
COc1ccc(CN(C)C(=O)CNC(=O)c2cccs2)c(OC)c1,2.3,3.6,2.5,-2.8,1.0,-7.4,/,/,/,/
OCCCn1c(C2CCCN2c2nc(-c3ccc(Cl)cc3)cs2)nc2cc(Cl)c(Cl)cc21 (configuration not stated),3.7,0.1,0.6,9.1*,-0.4,18.9,/,/,26.9*,12.3*
COc1ccc(N/N=C(/C(N)=O)C2=NC(C)(C)Cc3ccccc32)cc1,-2.4,15.2,0.3,13.8*,1.1,28.2*,2.7,0.3,8.6,4.7
O=S(=O)(Nc1ccccc1)c1ccc(Oc2ncc(C(F)(F)F)cc2Cl)cc1,-10.7,11.3,7.6,12.2*,38.4,28.7*,5.0,2.1,35.1*,18.6*
CCOc1ccccc1NC1=CC(=O)CC(c2ccccc2)C1 (configuration not stated),-2.2,0.7,-1.9,10.2*,-3.8,21.7*,0.7,0.0,-4.3,-1.1
COc1ccc(-c2cc(C(F)(F)F)c(C#N)c(=O)[nH]2)cc1,-2.3,-2.9,-35.9,i,10.7,i,/,/,/,/
